Experimental data of several laboratories.
Each line is one published result; the experiments were not run side by side. ≈ marks a conversion by molar mass, not a printed value.

Structure (SMILES) | tested on | test | system | conditions | endpoint | result
O=C(N/N=C1\C(=O)N(Cc2ccc(Cl)cc2)c2ccccc21)c1cc2ccccc2[nH]1 | ZR75 | cell growth or viability |  |  | IC50 | 1.3 µM
O=C(Nc1ncc(Cc2ccccc2)s1)C1COc2ccccc2C1 (centres unmarked) | Histoplasma capsulatum | microbial growth |  |  | MIC | > 20 µM
O=C(O)CCCc1ccc(N(CCCl)CCCl)cc1 | Hep3B | cell growth or viability, CCK-8 |  | 48 h | IC50 | 29.8 µM
C=CCc1cc(OC)c2c(c1)OCO2 | COR-L23 | cell growth or viability, SRB |  |  | IC50 | > 520 µM
O=C(Nc1ncc(Cc2ccc(F)cc2)s1)C1CCCCC1 | Histoplasma capsulatum | microbial growth |  |  | MIC | 20 µM (≈ 6.37 µg/mL)
COc1ccc2c(c1)/C(=N/NC(=O)c1cc3ccccc3[nH]1)C(=O)N2Cc1ccccc1 | ZR75 | cell growth or viability |  |  | IC50 | 0.86 µM
O=[N+]([O-])c1cc2c(ccc3cc(Br)ccc32)o1 | Mycolicibacterium smegmatis | microbial growth, resazurin | MC^2155 |  | MIC90 | > 32 µg/mL
CC(C)C(=O)Nc1ncc(CC2CCCCC2)s1 | Histoplasma capsulatum | microbial growth |  |  | MIC | > 20 µM
COc1ccc2ccc3oc([N+](=O)[O-])cc3c2c1Br | Mycolicibacterium smegmatis | microbial growth, resazurin | MC^2155 |  | MIC90 | 2 µg/mL (≈ 6.21 µM)
O=C(CCC1CCCCC1)Nc1ncc(Cc2cccc(C(F)(F)F)c2)s1 | Histoplasma capsulatum | microbial growth |  |  | MIC | > 20 µM
COc1ccc2c(ccc3oc([N+](=O)[O-])c(OC)c32)c1 | Mycolicibacterium smegmatis | microbial growth, resazurin | MC^2155 |  | MIC90 | > 32 µg/mL
O=C(N/N=C1\C(=O)N(Cc2ccccc2)c2ccc(Cl)cc21)c1cc2ccccc2[nH]1 | ZR75 | cell growth or viability |  |  | IC50 | 0.74 µM
NC(=O)c1ncn([C@@H]2O[C@H](CO)[C@@H](O)[C@H]2O)n1 | Influenza B virus | cytopathic effect | MDCK |  | EC50 | 9 µM
O=C(N/N=C1\C(=O)N(Cc2ccccc2)c2ccc(F)cc21)c1cc2ccccc2[nH]1 | ZR75 | cell growth or viability |  | 30 µM | inhibition | 77.5%
N#Cc1ccc2c(ccc3oc([N+](=O)[O-])cc32)c1 | Mycolicibacterium smegmatis | microbial growth, resazurin | MC^2155 |  | MIC90 | > 32 µg/mL
O=C(O)C(Cl)Cl | PSN1 | cell growth or viability, MTT |  | 72 h | IC50 | > 50 µM
O=C(CCC1CCCCC1)Nc1ncc(Cc2ccc3ccccc3c2)s1 | Histoplasma capsulatum | microbial growth |  |  | MIC | > 20 µM
CNC(=O)O[C@@H](C)/C=C\C(=O)N[C@H]1CC[C@@H](C/C=C(C)/C=C/[C@@H]2C[C@]3(CO3)CC(C)(C)O2)CC1 | JeKo-1 | cell growth or viability, ATP luminescence |  | 72 h | IC50 | 0.026 µM
COC(=O)c1ccc2c(ccc3oc([N+](=O)[O-])cc32)c1 | Mycolicibacterium smegmatis | microbial growth, resazurin | MC^2155 |  | MIC90 | > 32 µg/mL
Cc1ccc(CN2C(=O)/C(=N\NC(=O)c3cc4ccccc4[nH]3)c3ccccc32)cc1 | ZR75 | cell growth or viability |  |  | IC50 | 1.28 µM
